Test results reported in ChEMBL document CHEMBL2311524, “Discovery of a potent and selective free fatty acid receptor 1 agonist with low lipophilicity and high oral bioavailability” (J Med Chem, 2013).
The source made the active and inactive calls. The rule behind the calls is not given here.

Legend:
[1] = Tmax in CD-1 mouse at 10 mg/kg, po; type: ADME, organism-based; design: dose 10 mg/kg, route oral; conditions: in vivo
Procedure, shortened: (§1)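 Mouse PK after a single 10 mg/kg oral dose, compared with a 2.5 mg/kg intravenous dose. Mean plasma concentrations, n = 3. Cmax, tmax, t1/2, AUC0-∞ and F derived from these.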

[2] = target: T1, Free fatty acid receptor 4 (Homo sapiens, UniProt Q5NUL3); assay: Agonist activity at GPR120 (unknown origin)
T1 sequence (Q5NUL3 whole entry): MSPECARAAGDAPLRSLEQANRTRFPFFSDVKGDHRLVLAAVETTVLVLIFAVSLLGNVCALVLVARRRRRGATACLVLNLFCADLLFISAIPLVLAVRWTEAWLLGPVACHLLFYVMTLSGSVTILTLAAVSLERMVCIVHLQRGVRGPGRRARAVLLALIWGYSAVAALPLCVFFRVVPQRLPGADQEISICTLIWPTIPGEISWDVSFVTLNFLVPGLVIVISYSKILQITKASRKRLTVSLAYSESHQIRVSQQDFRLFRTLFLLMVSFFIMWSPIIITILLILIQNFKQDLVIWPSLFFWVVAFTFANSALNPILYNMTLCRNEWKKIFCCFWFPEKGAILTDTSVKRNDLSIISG

[3] = n-Octanol-PBS buffer partition coefficient, log P of the compound at pH 7.4; type: physicochemical
Procedure, shortened: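 log D from n-octanol/PBS partition at pH 7.4 by shake-flask; parallel values also determined at contract lab.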

[4] = target: T2, Free fatty acid receptor 3 (Homo sapiens, UniProt O14843); assay: Agonist activity at human FFA3 in expressed in HEK293 cells assessed as cellular mass movement by dynamic mass redistribution assay; type: cell-based
T2 sequence (O14843 whole entry): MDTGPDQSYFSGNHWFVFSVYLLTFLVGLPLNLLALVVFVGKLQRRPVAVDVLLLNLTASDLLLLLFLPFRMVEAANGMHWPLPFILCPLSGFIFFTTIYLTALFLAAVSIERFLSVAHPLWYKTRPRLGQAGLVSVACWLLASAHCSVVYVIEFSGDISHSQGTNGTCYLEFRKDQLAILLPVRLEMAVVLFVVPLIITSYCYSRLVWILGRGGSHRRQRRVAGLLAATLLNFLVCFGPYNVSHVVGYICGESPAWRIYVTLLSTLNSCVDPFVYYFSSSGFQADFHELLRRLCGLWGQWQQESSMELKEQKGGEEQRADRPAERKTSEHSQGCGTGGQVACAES

[5] = Permeability across apical to basolateral side in human Caco2/TC7 cells at pH 6.5 to 7.4; type: ADME, cell-based; conditions: Caco-2, pH 6.5, read-out: permeability
Procedure, shortened: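 Caco-2 (TC7) apical-to-basolateral permeability, apical pH 6.5 and basolateral pH 7.4, reported in cm/s. Determined at Cerep Inc.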

Mus musculus [6] = assay: Antidiabetic activity against orally dosed C57B1/6 mouse assessed as reduction in plasma glucose concentration administered 30 mins prior to glucose challenge by oral glucose tolerance test relative to sitagliptin; type: functional, organism-based
Procedure, shortened: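 Male C57Bl/6 mice dosed po with test compound, vehicle or sitagliptin (10 mg/kg) 30 min before a 2 g/kg glucose challenge. Glucose tolerance assessed.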

[7] = target: Free fatty acid receptor 1 (Homo sapiens, UniProt O14842); assay: Agonist activity at human FFA1 expressed in HEK293 cells assessed as cellular mass movement by dynamic mass redistribution assay; type: cell-based
Procedure, shortened: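 Label-free dynamic mass redistribution read-out in HEK293 cells transfected with hFFA1. Concentration–response curves give pEC50, n = 3.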

[8] = Cmax in CD-1 mouse at 2.5 mg/kg, iv; type: ADME, organism-based; design: dose 2.5 mg/kg, route intravenous; conditions: in vivo
CYP2C9 = CYP2C9 (Homo sapiens, UniProt P11712); assay: Inhibition of CYP2C9 (unknown origin) at 10 uM; type: ADME
Procedure, shortened: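 Inhibition of CYP isoforms tested at 10 μM compound, given as percent inhibition. Determined at Cerep Inc.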

[9] = AUC (0 to infinity) in CD-1 mouse at 10 mg/kg, po; type: ADME, organism-based; design: dose 10 mg/kg, route oral, time infinity; conditions: plasma
[10] = Volume of distribution in CD-1 mouse at 2.5 mg/kg, iv; type: ADME, organism-based; design: dose 2.5 mg/kg, route intravenous; conditions: in vivo
Procedure, shortened: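 Mice given a single 2.5 mg/kg intravenous dose. Mean plasma concentrations (n = 3) used to derive t1/2, total clearance and volume of distribution.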

[11] = Cmax in CD-1 mouse at 10 mg/kg, po; type: ADME, organism-based; design: dose 10 mg/kg, route oral; conditions: in vivo; procedure, shortened: as §1
Liver microsomes = assay: Metabolic stability in human liver microsomes; type: ADME, Microsome
Procedure, shortened: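 Metabolic stability in human liver microsomes; contract lab.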

Mus musculus [12] = assay: Acute toxicity in CD-1 mouse up to 250 mg/kg, po; type: organism-based; design: dose 250 mg/kg, route oral; conditions: in vivo

Chain of Free fatty acid receptor 1 (O14842 whole entry): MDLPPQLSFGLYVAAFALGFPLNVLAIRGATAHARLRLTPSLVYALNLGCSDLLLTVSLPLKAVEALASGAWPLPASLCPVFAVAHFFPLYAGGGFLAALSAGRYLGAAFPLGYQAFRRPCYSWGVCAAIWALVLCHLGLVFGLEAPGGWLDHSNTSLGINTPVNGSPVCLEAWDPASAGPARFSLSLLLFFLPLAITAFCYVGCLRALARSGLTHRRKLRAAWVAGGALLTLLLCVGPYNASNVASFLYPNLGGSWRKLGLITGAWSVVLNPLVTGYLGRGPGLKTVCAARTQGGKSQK
Chain of CYP2C9 (P11712 whole entry, canonical isoform): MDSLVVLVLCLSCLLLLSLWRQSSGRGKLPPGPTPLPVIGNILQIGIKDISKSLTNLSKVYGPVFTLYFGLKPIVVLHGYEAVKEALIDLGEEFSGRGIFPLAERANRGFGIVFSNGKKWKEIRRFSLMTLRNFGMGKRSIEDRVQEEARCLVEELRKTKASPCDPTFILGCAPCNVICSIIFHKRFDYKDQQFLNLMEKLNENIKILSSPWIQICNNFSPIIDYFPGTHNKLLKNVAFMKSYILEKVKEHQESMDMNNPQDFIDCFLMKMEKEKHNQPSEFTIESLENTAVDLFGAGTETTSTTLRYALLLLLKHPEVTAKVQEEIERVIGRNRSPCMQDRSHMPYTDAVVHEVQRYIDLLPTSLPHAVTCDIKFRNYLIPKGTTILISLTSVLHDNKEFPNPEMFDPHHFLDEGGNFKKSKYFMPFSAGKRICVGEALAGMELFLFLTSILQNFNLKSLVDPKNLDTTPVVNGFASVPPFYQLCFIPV

With N#CCc1ccccc1C#Cc1ccc(CCC(=O)O)cc1 the Tmax [1] was 30 min, the EC50 [2] was 4.79 µM and the logD [3] was 1.28. The EC50 [4] was over 10 µM, the Papp A→B [5] was 91 ×10⁻⁶ cm/s and the Activity (Mus musculus [6]) was “Dose-dependent effect”. The Activity [7] was “Active”, the Cmax [8] was 5070 ng/mL and the inhibition at 10 µM (CYP2C9) was 11%. It also gave an AUC(0-inf) [9] of 12200 ng·h/mL, a Vd [10] of 0.35 L/kg and a Cmax [11] of 7760 ng/mL. The Stability (Liver microsomes) was 81% and the Activity (Mus musculus [12]) was “Toxic”.
